Rows were chosen to be rich in hits. Some 3.8% of all compounds tested hit in one or more screens of this group.
MPTP inh – mitochondrial permeability transition pore inhibitors, primary screen, biochemical, isolated mouse mitochondria, absorbance | Ca2+ swelling absorbance, 30 min | inhibition, % at 10 µM | hit rate 1.4% among 360,000;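 active means inhibition of 50% or more, scaled per plate between neutral and stimulator controls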
CHO parental Ca – ATP-evoked calcium signal inhibitors, parental CHO, primary screen, counter-screen for OX1R antagonist project, cell-based, fluorescence, Fluo-8 calcium dye; parental CHO-K1, ATP-induced calcium, Fluo-8 fluorescence; hit rate 0.63% among 330,000; inhibition, % at 5.6 µM;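 active means inhibition above that plate's mean sample inhibition plus 3 SD, cut at about 26% in these data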
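Assay system: parental CHO cells; Read-out basis: percent inhibition of ATP-evoked calcium rise, normalized to controls; Benchmarks: ATP and no-ATP DMSO wells; Compound dosing: single nominal dose of 5.6 µM per compound; Signal: Fluo-8 calcium dye fluorescence; Also added: ATP as calcium-mobilizing challenge; Repeats: singlicate.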
OX1R antag-1 – OX1R (HCRTR1) antagonists, primary screen, fluorescence, CHO/OX1R cells, Fluo-8 calcium, orexin A | Fluo-8 calcium fluorescence | inhibition, % at 5 µM | AID 434989, 2010 | Orexin/Hypocretin receptor type 1 (Homo sapiens), O43613 | hit rate 0.43% among 330,000;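 active means inhibition above its plate's threshold, mean inhibition of all tested compounds on the plate plus 3 SD, cut at about 37% in these data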
Target sequence (O43613 whole entry, looked up): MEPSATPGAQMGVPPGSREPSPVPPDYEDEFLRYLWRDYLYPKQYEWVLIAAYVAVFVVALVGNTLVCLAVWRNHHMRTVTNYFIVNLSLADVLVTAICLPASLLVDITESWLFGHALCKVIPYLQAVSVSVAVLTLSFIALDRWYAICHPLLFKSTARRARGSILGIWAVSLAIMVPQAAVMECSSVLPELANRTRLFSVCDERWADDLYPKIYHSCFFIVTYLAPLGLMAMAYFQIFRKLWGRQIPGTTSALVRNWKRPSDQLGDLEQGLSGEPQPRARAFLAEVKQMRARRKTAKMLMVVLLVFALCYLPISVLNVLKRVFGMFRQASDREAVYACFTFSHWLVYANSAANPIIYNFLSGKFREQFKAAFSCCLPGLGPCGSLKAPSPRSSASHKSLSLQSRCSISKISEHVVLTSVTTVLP
OX1R antag-2 – antagonists of human orexin 1 receptor (OX1R). OX1R-expressing cells, FRET antagonist read-out. Orexin/Hypocretin receptor type 1 (Homo sapiens), O43613. inhibition, % at 6.6 µM. hit rate 1.8% among 330,000; in the data active means inhibition mostly above about 38%, no sharp cut-off; inactive means mostly below about 40%
GPR7 antagonist – GPR7 receptor antagonists, primary screen, cell-based, fluorescence, single concentration. AID 1861, 2009. hit rate 1.1% among 290,000. GPR7-expressing cells, fluorescence antagonist assay. Neuropeptides B/W receptor type 1 (Homo sapiens), P48145. inhibition, % at 4.4 µM; in the data active means inhibition above about 16%, passing the limit was not always enough;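 further: cells stimulated with the agonist NPW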
OX1R HTRF confirm – OX1R (HCRTR1) antagonists, confirmation, cell-based, HTRF; shares compounds with OX1R antag-2; OX1R-expressing cells, HTRF antagonist assay; inhibition, % at 6.6 µM; hit rate 49% among 1,800; AID 492964, 2010; in the data active means inhibition above about 55%;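 further: CHO cells expressing OX1R stimulated with orexin A at about EC80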
CHO-K1 HTRF – signal inhibition in parental CHO-K1 cells, counter-screen for OX1R antagonist project, cell-based, HTRF. shares compounds with OX1R antag-2. inhibition, % at 6.6 µM. AID 493232, 2011. hit rate 48% among 1,800. HTRF counterscreen; in the data active means inhibition above about 17%
Hits are given with their value; - = inactive; . = no result given.

SMILES | MPTP inh | CHO parental Ca | OX1R antag-1 | OX1R antag-2 | GPR7 antagonist | OX1R HTRF confirm | CHO-K1 HTRF
CCCc1nnc(N2C(=O)c3cccc4cccc(c34)C2=O)s1 | - | - | - | 103 | - | - | 37
CN1CCN(C(=O)Nc2ccccc2)CC1 | - | - | - | 92 | - | - | -
COc1cc(OC)cc(C(=O)Nc2ccc3nc4n(c(=O)c3c2)CCCCC4)c1 | - | - | - | - | - | . | .
O=C(Nc1ccccc1)C1CCCCN1S(=O)(=O)c1ccccc1 (configuration not stated) | - | - | - | 80 | - | 60 | -
CC(=O)c1ccc(OCC(=O)Nc2c(C)nn(-c3ccccc3)c2C)cc1 | - | - | - | 91 | . | - | -
Cc1nnc(N/N=C/c2ccccc2O)n1N | - | - | - | 160 | - | - | -
O=C(O)CSc1nnc(-c2cccc(S(=O)(=O)N3CCOCC3)c2)n1-c1cccc(Cl)c1 | - | - | - | - | - | . | .
CCOC(=O)c1ccc2[nH]c(C)c(C)c2c1 | - | - | - | 93 | - | 66 | -
COCCNC(=O)C1(C)CCN(C(=O)c2cccc(C)c2C)C1 (configuration not stated) | - | . | . | . | . | . | .
Cc1cc(C)c(S(=O)(=O)Nc2nnc(C3CCCCC3)s2)c(C)c1 | - | - | - | - | - | . | .
COc1cccc(N2C(=O)CN(Cc3cc(OC)c(OC)c(OC)c3)C2=S)c1 | - | - | - | - | - | . | .
CS(=O)(=O)N(Cc1ccc(C(=O)N2CCc3ccccc3C2)cc1)c1ccccc1 | - | - | - | - | - | . | .
CS(=O)(=O)Nc1ccccc1C(=O)NCCSc1ccc(Cl)cc1 | - | . | . | . | - | . | .
CSc1nnc2c(n1)OC(C)=Nc1ccccc1-2 | - | - | - | 79 | - | 60 | 101
Cc1nnc(N/N=C/c2cc(C)n(-c3ccc(F)cc3)c2C)n1N | - | - | - | 92 | - | - | -
O=C(Nc1ccccc1)N1CCN(c2ccccc2)CC1 | - | . | . | . | . | . | .
O=C(Cc1ccc(Cl)cc1)NCCS(=O)(=O)N1CCN(c2ccccc2F)CC1 | - | - | - | - | . | . | .
CCOC(=O)c1csc(-c2ccc([N+](=O)[O-])cc2)n1 | - | - | - | 104 | - | - | 44
CN(C)/C=C/C(=O)/C=C/c1ccc(Cl)cc1 | - | - | - | - | - | . | .
O=C(OCC#CCSc1nnc(-c2ccc([N+](=O)[O-])cc2)o1)c1cccs1 | - | - | - | 87 | - | - | 30
O=C(N/C(=C/c1cccc([N+](=O)[O-])c1)C(=O)N1CCOCC1)c1ccc(Br)cc1 | - | - | - | - | - | . | .
O=S(=O)(c1cccc2nsnc12)N1CCOCC1 | - | - | - | 92 | - | - | 38
Clc1ccc(CSc2nncn2-c2ccccn2)cc1 | - | - | - | - | - | . | .
CC(C)NC(=O)Nc1ccc2c(c1)C(=O)N([C@H](C)CO)C[C@H](C)[C@@H](CN(C)Cc1ccc(C(F)(F)F)cc1)OCCCC[C@H](C)O2 | - | . | . | . | . | . | .
COc1ccc2cc(C(N)=O)/c(=N/NC(=O)c3ccco3)oc2c1 | - | - | - | 79 | - | - | -
SMILES | MPTP inh | CHO parental Ca | OX1R antag-1 | OX1R antag-2 | GPR7 antagonist | OX1R HTRF confirm | CHO-K1 HTRF
COc1ccc(C(C(=O)NC2CCCC2)N(CCCO)C(=O)c2snc(C(N)=O)c2N)cc1 (configuration not stated) | - | - | - | 121 | - | - | -
Cn1ncc2c(=S)[nH]c(=S)[nH]c21 | - | . | . | . | . | . | .
O=C1C(=O)c2ccccc2C(O)=C1CCCCl | - | - | - | 80 | - | 77 | 96
O=C(CSc1ccc([N+](=O)[O-])cn1)Nc1ccc2[nH]c(=O)[nH]c2c1 | - | - | - | 93 | - | - | 24
COc1ccc(C(=O)NCCS(=O)(=O)N2CCOCC2)cc1 | - | - | - | - | . | . | .
CCC1=Nc2ccccc2-c2nnc(SC)nc2O1 | - | - | - | 197 | - | 68 | 95
COc1cc2c(=O)n(CCC(=O)NCC3CCCO3)c(=O)n(CC(=O)c3ccc(Cl)cc3)c2cc1OC (configuration not stated) | - | - | - | 93 | - | - | -
CCCOc1ccc(NC(=O)c2c(-c3ccccc3)noc2C)cc1 | - | - | - | - | - | . | .
COc1ccc(/C=N/NC(=O)c2cc(C)on2)c2ccccc12 | - | - | - | 87 | - | 65 | -
COc1ccc(-c2ncn(CCC#N)c2[N+](=O)[O-])cc1 | - | - | - | 85 | - | - | 42
Cc1nn(C2CCCO2)c(=O)nc1N (configuration not stated) | . | - | - | - | - | . | .
COC(=O)c1ccc(NC(=O)CSc2nnc(C)n2CC2CCCO2)cc1 (configuration not stated) | - | - | - | 89 | - | - | -
O=C1NC(=S)N/C1=C/c1cccc([N+](=O)[O-])c1 | - | - | - | 93 | - | - | 40
CCOC(=O)c1sc(C)c2c(=O)n(CCc3ccccc3)nnc12 | - | - | - | - | - | . | .
Cc1cc(C)nc(NS(=O)(=O)c2ccc(NC(=O)c3cccs3)cc2)n1 | - | - | - | - | - | . | .
Cc1ccccc1CSCC(=O)N1CCN(c2ccccc2)CC1 | - | - | - | - | - | . | .
CC(=O)c1ccc(NC(=S)N(C)C2CCN(C)CC2)cc1 | - | - | - | - | - | . | .
O=C(Nc1cccc(-c2nc3ncccc3o2)c1)c1cc2ccccc2o1 | - | - | - | 105 | - | 92 | 19
CCOC(=O)c1c(C)[nH]c(C(=O)OCC(=O)Nc2sccc2C(N)=O)c1C | - | - | - | 99 | . | 64 | -
CCN(CC)C(=O)CSc1nnc(-c2c[nH]c3ccccc23)o1 | - | - | - | 78 | - | - | -
Cc1ccc(C(O)(C(=O)NNc2ccccn2)c2ccc(C)cc2)cc1 | - | - | - | - | - | . | .
Cc1cc(F)ccc1S(=O)(=O)N1CCCOC1CNC(=O)C(=O)NCCc1ccco1 (configuration not stated) | - | . | . | . | . | . | .
COCCCNC(=O)CN(c1cc(Cl)ccc1OC)S(=O)(=O)c1ccc(C)c([N+](=O)[O-])c1 | - | - | - | 79 | - | 59 | -
Nc1c(Cl)ncnc1N/N=C/c1cccnc1 | - | - | - | 84 | - | - | 31
